Like-named read-outs stand apart in the source and are kept apart here.
How the values were obtained:
CD1d = molecular target: T1, CD1d (Mus musculus, UniProt P11609); assay: Decay of glycolipids from CD1d measured by L317 binding; conditions: surface plasmon resonance, 25°C
T1 sequence (P11609 22-305 limits assumed): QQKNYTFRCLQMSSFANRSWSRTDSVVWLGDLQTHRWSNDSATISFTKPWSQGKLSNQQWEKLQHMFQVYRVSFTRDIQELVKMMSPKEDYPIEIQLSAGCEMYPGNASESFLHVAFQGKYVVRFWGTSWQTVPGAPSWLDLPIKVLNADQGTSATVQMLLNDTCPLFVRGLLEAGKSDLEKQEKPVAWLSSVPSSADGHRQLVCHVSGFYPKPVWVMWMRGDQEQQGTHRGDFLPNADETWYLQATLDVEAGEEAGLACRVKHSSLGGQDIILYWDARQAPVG
T1 sequence (P01887 21-119 partner): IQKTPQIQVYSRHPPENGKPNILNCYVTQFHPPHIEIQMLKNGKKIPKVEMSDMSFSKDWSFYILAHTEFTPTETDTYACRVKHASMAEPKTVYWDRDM
In short: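 His-tagged mouse CD1d pulsed overnight with each glycolipid, then captured on Ni-charged NTA sensor chip channels; complexes allowed to decay for varied times before a saturating dose of αGalCer/CD1d-specific mAb L317 was flowed over. Binding was measured by surface plasmon resonance at 25°C and normalized to maximum binding for each antigen.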

[1] = molecular target: Vα14i/Vβ8.2 TCR of 1.2 Vα14i NKT cell hybridoma (Mus musculus, UniProt A0A0B4J1J9+A0A0G2JG46+A0A140T8N6+P11609); assay: Equilibrium glycolipid/CD1d tetramer staining of 1.2 hybridoma; format: binding; conditions: glycolipid/CD1d tetramers
1.2 Vα14i NKT hybridoma = assay: ERK1/2 phosphorylation in Vα14i NKT hybridoma after glycolipid-pulsed APCs; format: cell-based, mouse; conditions: 1.2 hybridoma; for extent of ERK1/2 phosphorylation: A20-CD1d cells as APCs
In short: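 A20-CD1d cells (10^6/ml) were pulsed 2 h with glycolipid (DMSO stock diluted in PBS), washed cold, and mixed with hybridoma cells at 4:1 on ice, then pelleted and warmed to 37°C for timed intervals. Cells were fixed in 4% PFA, stained for Thy1.2, permeabilized in 90% methanol and stained for ppERK1/2. Flow cytometry was gated on Thy1.2+ cells with t = 0 as negative control. Values are % ppERK+ (glycolipid) minus % ppERK+ (vehicle).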

NK cells = assay: NK cell trans-activation; format: in vivo, mouse; conditions: 1 μg i.v., 18 h after injection, liver and spleen
In short: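 Glycolipid (DMSO stock diluted in PBS) was given i.v. Liver was perfused via portal vein and mononuclear cells isolated at the 40/60% Percoll interface (900 g, 20 min); splenocytes were dissociated and red cells lysed. Cells were surface-stained at 4°C for 45 min, then permeabilized with Cytofix/Cytoperm for intracellular IFNγ staining and flow cytometry.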

splenic DC = assay: Phenotype of splenic DC from glycolipid immunized mice; format: in vivo, mouse; conditions: 17.5 h and 44 h after immunization
[2] = molecular target: T2, glycolipid/CD1d complexes on splenic APC (Mus musculus, UniProt P11609); format: in vivo; conditions: 1 μg i.v.
T2 sequence (P11609 22-336): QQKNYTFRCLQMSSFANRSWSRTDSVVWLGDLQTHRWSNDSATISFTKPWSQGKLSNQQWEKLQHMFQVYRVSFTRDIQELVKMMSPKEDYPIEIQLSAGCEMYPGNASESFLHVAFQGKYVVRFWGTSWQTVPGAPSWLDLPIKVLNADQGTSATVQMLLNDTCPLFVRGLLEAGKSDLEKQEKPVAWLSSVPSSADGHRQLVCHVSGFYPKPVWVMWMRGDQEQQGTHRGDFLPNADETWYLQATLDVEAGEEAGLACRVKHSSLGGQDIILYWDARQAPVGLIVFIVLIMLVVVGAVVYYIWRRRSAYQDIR
T2 sequence (P01887 21-119 partner): T1 sequence (P01887 21-119 partner)
In short: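 At set times after i.v. immunization, spleens were collagenase D-digested at 37°C, treated with 5 mM EDTA for 5 min and strained. Cells were split into CD11c-enriched and depleted fractions with anti-CD11c magnetic beads. A dose range of each fraction was cultured with 1.2 hybridoma cells (2 × 10^5/well) without added antigen. Supernatant IL-2 was measured by sandwich ELISA.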

C57BL/6J mice = assay: Serum cytokine ELISA after i.v. injection of glycolipid; format: in vivo, mouse; conditions: 1 μg i.v.
In short: (§1)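 Glycolipid was dissolved at 100 μg/mL in DMSO, diluted in PBS, heated 56°C 10 min and vortexed. Glycolipid or vehicle was injected i.v. and mice bled at set times. Serum cytokines were quantified by sandwich ELISA with paired capture/detection mAbs.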

Vα14i NKT cells = assay: Ex vivo activation of Vα14i NKT cells after i.v. glycolipid; format: in vivo, mouse; conditions: 1 μg i.v.; for Vα14i NKT cell activation (percentage producing IFNγ, IL-4 and TNF; CD69 and CD40L expression): two hours after injection
In short: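 Mice received glycolipid i.v. (DMSO stock diluted in PBS, heated 56°C 10 min). Spleens were taken at 2 h, mechanically dissociated, filtered and red cells lysed. Cells were stained with mAbs together with CD1d tetramer in PBS/10% FCS at 4°C for 45 min and analysed by flow cytometry.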

monoclonal antibody L317 = assay: L317 antibody binding to glycolipid/CD1d complexes; conditions: surface plasmon resonance
In short: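 Real-time binding of L317 to glycolipid-loaded CD1d was measured by surface plasmon resonance at 25°C. Kinetic parameters came from fitting specific sensorgrams.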

CD40−/− mice = assay: Serum IFNγ in CD40-deficient mice; format: in vivo, mouse; conditions: 1 μg i.v., serum at 6 h and 24 h, versus C57BL/6
In short: as §1

[3] = APC harvested 1.5 h after immunization

SMILES | t1/2 (dissociation of glycolipid from CD1d) (CD1d) [h] | t1/2 (dissociation of glycolipid from CD1d) (CD1d; listed as CD1d/OCH) [h] | tetramer binding to 1.2 hybridoma cells [1] | extent of ERK1/2 phosphorylation (1.2 Vα14i NKT hybridoma) | ERK1/2 phosphorylation (1.2 Vα14i NKT hybridoma; BMDCs or splenic B cells as APCs) | IFNγ production by NK cells (trans-activation) (NK cells) | increased expression of CD80, CD86 and CD1d in splenic DC (splenic DC) | IL-2 release by 1.2 hybridoma with APC from immunized mice [2, 3] | IL-2 release by 1.2 hybridoma with APC from immunized mice ([2]; APC harvested 17.5 h and 44 h after immunization) | serum IFNγ level (C57BL/6J mice) | serum IL-4 level (C57BL/6J mice) | CD40L expression on Vα14i NKT cells (Vα14i NKT cells; 2 h after injection, spleen) | Vα14i NKT cell activation (percentage producing IFNγ, IL-4 and TNF; CD69 and CD40L expression) (Vα14i NKT cells) | affinity of L317 for glycolipid bound to CD1d (monoclonal antibody L317) | t1/2 (dissociation of glycolipid from CD1d) (CD1d; listed as CD1d/αGalCer) [h] | IFNγ levels in CD40-deficient mice (CD40−/− mice) | stability of complexes with CD1d in vivo ([2]; functional bioassay)
CCCCCCCCCCCCCCCCCCCCCCCC(=O)N[C@@H](COC1OC(CO)C(O)C(O)C1O)[C@H](O)[C@H](O)CCCCC (some centres unmarked) [OCH] | 1.09 | 1.09 ± 0.63 | barely able to bind | indistinguishable | induced fewer 1.2 cells to phosphorylate ERK1/2 than αGalCer | Impaired NK cell trans-activation | to the same extent as αGalCer | higher production of IL-2 than C-glycoside | considerably reduced compared to αGalCer and C-glycoside | relatively low levels of IFNγ | high levels of IL-4, equivalent to αGalCer | induced more CD40L than C-glycoside | less potent than αGalCer | weaker |  |  | 
CCCCCCCCCCCCCCCCCCCCCCCCCC(=O)N[C@@H](CO[C@H]1O[C@H](CO)[C@H](O)[C@H](O)[C@H]1O)[C@H](O)[C@H](O)CCCCCCCCCCCCCC [αGalCer, α-galactosyl ceramide] | 5.043 |  |  | dose-dependent increase in ppERK |  | highest percentage of IFNγ-expressing NK cells |  | best response |  |  |  |  | highest percentage | highest | 5.043 ± 2.207 | strongly reduced | much more stable in vivo than OCH

— publication PMC2834884 (Journal of immunology (Baltimore, Md. : 1950), 2009)
